# Measured values pooled from the literature.
# Lines come from different studies, so protocols differ.
# CDK3 with cyclin E: Cyclin-dependent kinase 3, with cyclin E (CDK3, Homo sapiens, UniProt Q00526)
# CDK3: Cyclin-dependent kinase 3 (CDK3, Homo sapiens, UniProt Q00526)
# CDK3 with cyclin E1: Cyclin-dependent kinase 3, with cyclin E1 (CDK3, Homo sapiens, UniProt Q00526)
SMILES,target,assay,setting,endpoint,value
CCN(CC)CCNC(=O)c1c(C)[nH]c(/C=C2\C(=O)Nc3ccc(F)cc32)c1C,CDK3 with cyclin E,"enzyme activity, inhibitor",0.3 µM,inhibition,1%
CN1CC(Oc2cnc(C#N)cc2-c2ccn3nc(NC(=O)C4CC4)cc3c2)C1,CDK3 with cyclin E,"enzyme activity, inhibitor",1 µM,inhibition,4%
COc1cc(Cl)c(C(=O)N[C@@H](CN[C@H]2CC[C@@H](N)CC2)Cc2ccc(C#N)cc2)cc1-c1ccc(CN[C@H](C)c2ccc(C)cc2)o1,CDK3 with cyclin E,"enzyme activity, inhibitor",1 µM,remaining activity,99%
Cc1ccc(Nc2nccc(N(C)c3ccc4c(C)n(C)nc4c3)n2)cc1S(N)(=O)=O,CDK3 with cyclin E,"enzyme activity, inhibitor",0.3 µM,inhibition,-4%
CC(C)(O)[C@H]1CC[C@H](Nc2ccc3ncc(-c4cccc(C(F)(F)F)c4)n3n2)CC1,CDK3 with cyclin E,"enzyme activity, inhibitor",1 µM,remaining activity,105%
O=C1Nc2ccc(Cl)cc2C1=Cc1cc(Cl)c(O)c(Cl)c1,CDK3 with cyclin E,cell-free assay,0.5 µM,remaining signal,85.4%
Cc1nc(C2CCN(C(=O)c3ccc(OC(F)(F)F)cc3N)CC2)c2ncc(N3CCN(C)CC3)cc2n1,CDK3,"cell-free assay, competition with immobilised ligand",1 µM,remaining binding,100%
O=C(Nc1cnn(-c2csc(C(=O)NC3COC3)c2)c1)Nc1c(F)cccc1Cl,"Cyclin-dependent kinase 3, with cyclin E2 (CDK3, Homo sapiens, UniProt Q00526)","enzyme activity, inhibitor",5 µM,remaining activity,109%
Cc1cc(-n2nc(Cc3cc(F)cc(C(F)(F)F)c3)nc2C)ccc1C(N)=O,CDK3,"cell-free assay, competition with immobilised ligand",1 µM,remaining binding,100%
Cc1cc(NC(=O)c2cccc3cc(-c4cccc5[nH]nc(N)c45)ccc23)ccc1F,CDK3 with cyclin E,"enzyme activity, inhibitor",0.1 µM,activity vs control,96%
Cc1cc(NC(=O)c2cccc(S(F)(F)(F)(F)F)c2)cc(-n2ccn3nc(-c4cccnc4)cc23)c1,CDK3,"cell-free assay, competition with immobilised ligand",1 µM,remaining binding,100%
O=C(CSc1nc2nccnc2c(=O)n1CCc1ccccc1)Nc1nccs1,CDK3 with cyclin E1,"enzyme activity, inhibitor",10 µM,inhibition,-19%
COc1cc(-c2cn(C3CCc4c(F)cccc4N(CC(F)(F)F)C3=O)nn2)ccc1-n1cnc(C)c1 (stereo not shown),CDK3,"cell-free assay, competition with immobilised ligand",1 µM,remaining binding,100%
O=C(Nc1cnn(-c2csc(C(=O)NC3COC3)c2)c1)Nc1ccccc1Cl,CDK3 with cyclin E,"enzyme activity, inhibitor",5 µM,remaining activity,107%
Cc1nccc(COC(=O)N2C[C@@H]3[C@@H](CNC(=O)c4ccc5[nH]nnc5c4)[C@@H]3C2)n1,CDK3,"cell-free assay, competition with immobilised ligand",1 µM,remaining binding,97%
CC(C)(C)c1nc2c(s1)c1nc(N)ncc1c1ccc(NS(=O)(=O)c3c(F)cccc3F)c(F)c12,CDK3 with cyclin E1,"enzyme activity, inhibitor, radiometric",1 µM,remaining activity,98%
